Results: ChEMBL document CHEMBL1152244, “Proteochemometrics analysis of substrate interactions with dengue virus NS3 proteases” (Bioorg Med Chem, 2008)
Non-standard residues stand in square brackets, D forms with d. Residues, ends and D or L forms follow the SMILES beside them. Tyr(3-NO2) = N[C@@H](Cc1ccc(O)c([N+](=O)[O-])c1)C(=O)O; 2Abz = Nc1ccccc1C(=O)O

Key:
dengue virus type 1 = test: Activity of dengue virus 1 recombinant NS3 protease expressed in Escherichia coli C41(DE3) by fluorogenic assay
How it was run: (§1)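 NS2B(H)-NS3pro from inclusion bodies, Ni-chelate and gel filtration purified under 8 M urea, refolded by dialysis. Internally quenched Abz–RRRR-XXXX–nY–NH2 peptides, 1–100 µM (12 points), enzyme 150–200 nM, 50 mM Tris–HCl pH 9.0, 20% glycerol, 37 °C. Cleavage read as fluorescence, ex 320/em 420 nm. Initial rates fitted to give Km and kcat, averaged over ≥3 independent measurements.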

dengue virus type 2 = test: Activity of dengue virus 2 recombinant NS3 protease expressed in Escherichia coli C41(DE3) by fluorogenic assay; how it was run: as §1
dengue virus type 4 = test: Activity of dengue virus 4 recombinant NS3 protease expressed in Escherichia coli C41(DE3) by fluorogenic assay; how it was run: as §1
dengue virus type 3 = test: Activity of dengue virus 3 recombinant NS3 protease expressed in Escherichia coli C41(DE3) by fluorogenic assay; how it was run: as §1

Row | Compound | Km (dengue virus type 1) | kcat (dengue virus type 1) | Km (dengue virus type 2) | kcat (dengue virus type 2) | Km (dengue virus type 4) | kcat (dengue virus type 4) | Km (dengue virus type 3) | kcat (dengue virus type 3)
1 | CC(C)C[C@H](NC(=O)[C@H](Cc1cnc[nH]1)NC(=O)c1ccccc1N)C(=O)N[C@H](C(=O)N[C@@H](Cc1cnc[nH]1)C(=O)N[C@@H](Cc1ccc(O)c([N+](=O)[O-])c1)C(N)=O)C(C)C (H-[2Abz]HLVH[Tyr(3-NO2)]-NH2) | 8.83 µM | 0.00617 s⁻¹ | 14.1 µM | 0.00233 s⁻¹ | 16.3 µM | 0.018 s⁻¹ |  | 
2 | C[C@H](NC(=O)CNC(=O)[C@H](C)NC(=O)[C@H](CO)NC(=O)c1ccccc1N)C(=O)N[C@@H](Cc1ccc(O)c([N+](=O)[O-])c1)C(N)=O (H-[2Abz]SAGA[Tyr(3-NO2)]-NH2) | 23.3 µM | 0.227 s⁻¹ | 3.06 µM | 0.027 s⁻¹ | 10.5 µM | 0.222 s⁻¹ |  | 
3 | CSCC[C@H](NC(=O)CNC(=O)[C@H](C)NC(=O)[C@H](C)NC(=O)c1ccccc1N)C(=O)N[C@@H](Cc1ccc(O)c([N+](=O)[O-])c1)C(N)=O (H-[2Abz]AAGM[Tyr(3-NO2)]-NH2) | 17.9 µM | 0.0818 s⁻¹ | 2.46 µM | 0.00917 s⁻¹ | 8.22 µM | 0.0852 s⁻¹ | 12.1 µM | 0.012 s⁻¹
4 | CC(C)[C@H](NC(=O)CNC(=O)[C@H](CO)NC(=O)c1ccccc1N)C(=O)N[C@@H](CS)C(=O)N[C@@H](Cc1ccc(O)c([N+](=O)[O-])c1)C(N)=O (H-[2Abz]SGVC[Tyr(3-NO2)]-NH2) |  |  | 4.26 µM | 0.0163 s⁻¹ | 7.06 µM | 0.0757 s⁻¹ | 19.7 µM | 0.0292 s⁻¹
5 | NC(=O)[C@H](Cc1ccc(O)c([N+](=O)[O-])c1)NC(=O)[C@@H]1CCCN1C(=O)[C@@H]1CCCN1C(=O)CNC(=O)c1ccccc1N (H-[2Abz]GPP[Tyr(3-NO2)]-NH2) | 16.9 µM | 0.02 s⁻¹ | 5.15 µM | 0.00283 s⁻¹ | 8.15 µM | 0.022 s⁻¹ | 18.7 µM | 0.00733 s⁻¹
6 | CSCC[C@H](NC(=O)CNC(=O)[C@H](C)NC(=O)[C@H](CO)NC(=O)c1ccccc1N)C(=O)N[C@@H](Cc1ccc(O)c([N+](=O)[O-])c1)C(N)=O (H-[2Abz]SAGM[Tyr(3-NO2)]-NH2) | 25.5 µM | 0.166 s⁻¹ | 3.44 µM | 0.031 s⁻¹ | 22.7 µM | 0.282 s⁻¹ | 24.9 µM | 0.0557 s⁻¹
7 | CC(C)C[C@H](NC(=O)[C@@H]1CCCN1C(=O)[C@H](Cc1c[nH]c2ccccc12)NC(=O)[C@H](CO)NC(=O)c1ccccc1N)C(=O)N[C@@H](Cc1ccc(O)c([N+](=O)[O-])c1)C(N)=O (H-[2Abz]SWPL[Tyr(3-NO2)]-NH2) | 12.6 µM | 0.0323 s⁻¹ | 5.54 µM | 0.0105 s⁻¹ | 7.18 µM | 0.0668 s⁻¹ | 12 µM | 0.0148 s⁻¹
8 | C[C@H](NC(=O)c1ccccc1N)C(=O)N[C@@H](CC(N)=O)C(=O)NCC(=O)N[C@@H](Cc1cnc[nH]1)C(=O)N[C@@H](Cc1ccc(O)c([N+](=O)[O-])c1)C(N)=O (H-[2Abz]ANGH[Tyr(3-NO2)]-NH2) | 22.3 µM | 0.031 s⁻¹ | 7.02 µM | 0.0015 s⁻¹ | 10.8 µM | 0.0595 s⁻¹ | 31.4 µM | 0.0102 s⁻¹
9 | NC(=O)[C@H](Cc1ccc(O)c([N+](=O)[O-])c1)NC(=O)[C@H](CS)NC(=O)[C@@H]1CCCN1C(=O)[C@H](CC(=O)O)NC(=O)CNC(=O)c1ccccc1N (H-[2Abz]GDPC[Tyr(3-NO2)]-NH2) | 31.9 µM | 0.0202 s⁻¹ | 13.2 µM | 0.003 s⁻¹ | 11.5 µM | 0.021 s⁻¹ | 41.5 µM | 0.007 s⁻¹
10 | CC(C)[C@H](NC(=O)[C@H](C)NC(=O)[C@H](C)NC(=O)c1ccccc1N)C(=O)N[C@@H](CC(=O)O)C(=O)N[C@@H](Cc1ccc(O)c([N+](=O)[O-])c1)C(N)=O (H-[2Abz]AAVD[Tyr(3-NO2)]-NH2) | 31.4 µM | 0.0352 s⁻¹ | 18.3 µM | 0.0125 s⁻¹ | 36.9 µM | 0.113 s⁻¹ | 21.2 µM | 0.0153 s⁻¹
11 | C[C@H](NC(=O)[C@H](CO)NC(=O)c1ccccc1N)C(=O)NCC(=O)N[C@@H](Cc1ccc(O)c([N+](=O)[O-])c1)C(N)=O (H-[2Abz]SAG[Tyr(3-NO2)]-NH2) | 28.4 µM | 0.282 s⁻¹ | 3.61 µM | 0.0423 s⁻¹ | 15.2 µM | 0.461 s⁻¹ | 20.9 µM | 0.0685 s⁻¹
12 | C[C@@H](O)[C@H](NC(=O)[C@H](CO)NC(=O)c1ccccc1N)C(=O)N1CCC[C@H]1C(=O)N[C@@H](Cc1cnc[nH]1)C(=O)N[C@@H](Cc1ccc(O)c([N+](=O)[O-])c1)C(N)=O (H-[2Abz]STPH[Tyr(3-NO2)]-NH2) | 18.1 µM | 0.0313 s⁻¹ | 17.2 µM | 0.0157 s⁻¹ | 14.8 µM | 0.078 s⁻¹ | 42.2 µM | 0.0145 s⁻¹
13 | NC(=O)[C@H](Cc1ccc(O)c([N+](=O)[O-])c1)NC(=O)[C@H](CC(=O)O)NC(=O)[C@H](CS)NC(=O)[C@H](Cc1cnc[nH]1)NC(=O)[C@H](CO)NC(=O)c1ccccc1N (H-[2Abz]SHCD[Tyr(3-NO2)]-NH2) | 26.3 µM | 0.0685 s⁻¹ | 11.4 µM | 0.0123 s⁻¹ | 9.77 µM | 0.0783 s⁻¹ | 11.3 µM | 0.0285 s⁻¹
14 | NC(=O)[C@H](Cc1ccc(O)c([N+](=O)[O-])c1)NC(=O)[C@H](CS)NC(=O)CNC(=O)[C@H](Cc1c[nH]c2ccccc12)NC(=O)[C@H](CO)NC(=O)c1ccccc1N (H-[2Abz]SWGC[Tyr(3-NO2)]-NH2) |  |  | 2.87 µM | 0.0065 s⁻¹ | 4.79 µM | 0.0398 s⁻¹ |  | 
15 | C[C@H](NC(=O)c1ccccc1N)C(=O)NCC(=O)N1CCC[C@H]1C(=O)N[C@@H](CC(N)=O)C(=O)N[C@@H](Cc1ccc(O)c([N+](=O)[O-])c1)C(N)=O (H-[2Abz]AGPN[Tyr(3-NO2)]-NH2) | 12.6 µM | 0.0257 s⁻¹ | 4.18 µM | 0.00683 s⁻¹ | 19.2 µM | 0.0745 s⁻¹ | 10.8 µM | 0.0103 s⁻¹
16 | NC(=O)[C@H](Cc1ccc(O)c([N+](=O)[O-])c1)NC(=O)[C@H](CC(=O)O)NC(=O)[C@H](CO)NC(=O)[C@H](Cc1c[nH]c2ccccc12)NC(=O)[C@H](Cc1cnc[nH]1)NC(=O)c1ccccc1N (H-[2Abz]HWSD[Tyr(3-NO2)]-NH2) | 17.2 µM | 0.0025 s⁻¹ | 14.9 µM | 0.00117 s⁻¹ | 9.76 µM | 0.0108 s⁻¹ |  | 
17 | C[C@H](NC(=O)c1ccccc1N)C(=O)N1CCC[C@H]1C(=O)NCC(=O)N[C@@H](CC(=O)O)C(=O)N[C@@H](Cc1ccc(O)c([N+](=O)[O-])c1)C(N)=O (H-[2Abz]APGD[Tyr(3-NO2)]-NH2) |  |  | 19.6 µM | 0.000667 s⁻¹ | 89 µM | 0.0103 s⁻¹ |  | 

Results, then the molecule that gave them:

Row | Km (dengue virus type 1) | kcat (dengue virus type 1) | Km (dengue virus type 2) | kcat (dengue virus type 2) | Km (dengue virus type 4) | kcat (dengue virus type 4) | Km (dengue virus type 3) | kcat (dengue virus type 3) | Compound
18 | 16.3 µM | 0.153 s⁻¹ | 3.33 µM | 0.026 s⁻¹ | 14.3 µM | 0.219 s⁻¹ | 13.8 µM | 0.03 s⁻¹ | CSCC[C@H](NC(=O)[C@H](C)NC(=O)[C@H](C)NC(=O)[C@H](CO)NC(=O)c1ccccc1N)C(=O)N[C@@H](Cc1ccc(O)c([N+](=O)[O-])c1)C(N)=O (H-[2Abz]SAAM[Tyr(3-NO2)]-NH2)
19 | 11.4 µM | 0.0397 s⁻¹ | 5.41 µM | 0.004 s⁻¹ | 4.94 µM | 0.0477 s⁻¹ | 3.87 µM | 0.0112 s⁻¹ | C[C@H](NC(=O)c1ccccc1N)C(=O)N1CCC[C@H]1C(=O)N[C@@H](CS)C(=O)N[C@@H](CC(N)=O)C(=O)N[C@@H](Cc1ccc(O)c([N+](=O)[O-])c1)C(N)=O (H-[2Abz]APCN[Tyr(3-NO2)]-NH2)
20 | 106 µM | 0.006 s⁻¹ | 43.2 µM | 0.00167 s⁻¹ | 85.9 µM | 0.0253 s⁻¹ |  |  | CC(C)[C@H](NC(=O)[C@H](CC(=O)O)NC(=O)[C@H](CC(N)=O)NC(=O)c1ccccc1N)C(=O)N[C@@H](CC(=O)O)C(=O)N[C@@H](Cc1ccc(O)c([N+](=O)[O-])c1)C(N)=O (H-[2Abz]NDVD[Tyr(3-NO2)]-NH2)
21 | 8.81 µM | 0.0138 s⁻¹ | 3.21 µM | 0.00467 s⁻¹ | 3.03 µM | 0.0372 s⁻¹ | 13 µM | 0.0102 s⁻¹ | C[C@H](NC(=O)[C@H](CC(N)=O)NC(=O)c1ccccc1N)C(=O)N[C@@H](CS)C(=O)N[C@@H](CS)C(=O)N[C@@H](Cc1ccc(O)c([N+](=O)[O-])c1)C(N)=O (H-[2Abz]NACC[Tyr(3-NO2)]-NH2)
22 | 15.2 µM | 0.00767 s⁻¹ | 12.8 µM | 0.00117 s⁻¹ | 23.1 µM | 0.014 s⁻¹ | 11.1 µM | 0.00333 s⁻¹ | C[C@@H](O)[C@H](NC(=O)[C@H](CO)NC(=O)[C@H](CC(=O)O)NC(=O)c1ccccc1N)C(=O)N[C@@H](CS)C(=O)N[C@@H](Cc1ccc(O)c([N+](=O)[O-])c1)C(N)=O (H-[2Abz]DSTC[Tyr(3-NO2)]-NH2)
23 |  |  | 5.63 µM | 0.00433 s⁻¹ | 4.21 µM | 0.0305 s⁻¹ |  |  | C[C@H](NC(=O)c1ccccc1N)C(=O)N[C@@H](Cc1cnc[nH]1)C(=O)N[C@@H](CO)C(=O)N[C@@H](CS)C(=O)N[C@@H](Cc1ccc(O)c([N+](=O)[O-])c1)C(N)=O (H-[2Abz]AHSC[Tyr(3-NO2)]-NH2)
24 |  |  | 8.81 µM | 0.00233 s⁻¹ | 3.28 µM | 0.0157 s⁻¹ | 10 µM | 0.00283 s⁻¹ | NC(=O)C[C@H](NC(=O)[C@H](Cc1cnc[nH]1)NC(=O)c1ccccc1N)C(=O)N[C@@H](CS)C(=O)N[C@@H](CS)C(=O)N[C@@H](Cc1ccc(O)c([N+](=O)[O-])c1)C(N)=O (H-[2Abz]HNCC[Tyr(3-NO2)]-NH2)
